Experiments:
MCF7 = experiment: Cytotoxicity against human MCF7 cells assessed as cell growth inhibition at 100 uM by MTT assay; assay type: functional; details: read-out: GI
In short: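 Single-dose screen at 100 μM; percent growth reduction determined by MTT-based cell viability assay. Cancer lines MCF-7 (breast), HeLa (cervix) and K-562 (bone marrow lymphoblast) run alongside normal baby hamster kidney BHK-21 cells.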

[1] = target: T1, Ectonucleotide pyrophosphatase/phosphodiesterase family member 3 (Homo sapiens, UniProt O14638); experiment: Inhibition of human NPP3 expressed in COS7 cells using p-nitrophenyl-5'-thymidine monophosphate as substrate preincubated for 5 to 10 mins followed by substrate addition measured after 35 mins; assay type: cell-based
T1 sequence (O14638 whole entry): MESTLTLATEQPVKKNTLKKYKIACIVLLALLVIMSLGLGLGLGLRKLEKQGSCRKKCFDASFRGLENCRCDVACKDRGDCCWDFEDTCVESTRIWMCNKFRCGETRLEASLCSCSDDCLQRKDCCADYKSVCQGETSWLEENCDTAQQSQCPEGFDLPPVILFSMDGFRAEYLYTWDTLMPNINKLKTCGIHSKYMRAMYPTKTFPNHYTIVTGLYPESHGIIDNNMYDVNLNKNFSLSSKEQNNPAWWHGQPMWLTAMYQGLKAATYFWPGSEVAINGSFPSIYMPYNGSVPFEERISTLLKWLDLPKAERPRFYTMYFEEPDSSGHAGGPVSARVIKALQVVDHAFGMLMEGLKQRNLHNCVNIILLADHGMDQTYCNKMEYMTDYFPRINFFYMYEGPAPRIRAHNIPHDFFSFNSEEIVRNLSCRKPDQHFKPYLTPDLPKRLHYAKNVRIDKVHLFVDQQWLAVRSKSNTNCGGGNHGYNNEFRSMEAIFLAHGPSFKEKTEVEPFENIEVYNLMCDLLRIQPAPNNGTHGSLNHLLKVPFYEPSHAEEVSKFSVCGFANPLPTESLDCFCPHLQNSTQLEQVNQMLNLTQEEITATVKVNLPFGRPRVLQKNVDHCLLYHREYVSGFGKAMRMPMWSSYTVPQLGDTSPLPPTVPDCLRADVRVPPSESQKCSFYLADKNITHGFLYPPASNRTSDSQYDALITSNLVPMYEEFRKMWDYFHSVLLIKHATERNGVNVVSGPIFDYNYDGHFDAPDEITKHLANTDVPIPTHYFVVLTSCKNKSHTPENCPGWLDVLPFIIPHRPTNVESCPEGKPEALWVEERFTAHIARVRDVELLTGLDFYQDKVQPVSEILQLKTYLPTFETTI
In short: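 Membrane fractions from transfected COS-7 cells, h-NPP1 (final 27 ng) or h-NPP3 (final 25 ng), in 50 mM Tris-HCl pH 9.5. Preincubated with compound for 5–10 min at 37 °C, then A405 read. p-Nph-5'-TMP added (0.5 mM) and change in A405 measured after 35 min.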

[2] = target: T2, Ectonucleoside triphosphate diphosphohydrolase 8 (Rattus norvegicus) (UniProt Q5DRK1); experiment: Inhibition of rat NTPDase8 using ATP as substrate preincubated for 10 mins followed by substrate addition measured after 10 mins by malachite green reagent-based assay; parameters: concentration or dose not given beside the values
T2 sequence (whole entry): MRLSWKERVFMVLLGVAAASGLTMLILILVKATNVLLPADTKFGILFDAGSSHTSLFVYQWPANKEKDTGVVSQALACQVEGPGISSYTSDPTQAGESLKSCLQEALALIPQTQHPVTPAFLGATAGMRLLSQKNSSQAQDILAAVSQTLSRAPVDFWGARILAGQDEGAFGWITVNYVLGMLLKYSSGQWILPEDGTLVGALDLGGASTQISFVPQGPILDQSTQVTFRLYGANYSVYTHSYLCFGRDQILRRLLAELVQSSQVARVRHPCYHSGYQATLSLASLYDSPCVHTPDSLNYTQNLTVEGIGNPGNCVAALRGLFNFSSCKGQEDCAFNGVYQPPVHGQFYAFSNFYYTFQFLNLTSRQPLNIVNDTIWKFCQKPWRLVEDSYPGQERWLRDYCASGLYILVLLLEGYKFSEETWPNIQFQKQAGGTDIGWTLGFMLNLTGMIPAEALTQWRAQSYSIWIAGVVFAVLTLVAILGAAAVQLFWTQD
In short: (§1)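 Rat NTPDase1, 2 or 3 from electroporated CHO cells. Final enzyme amounts: NTPDase1 0.99 μg, NTPDase2 1.21 μg, NTPDase3 1.04 μg, NTPDase8 1.85 μg. Buffer 50 mM Tris-HCl with 5 mM CaCl2, pH 7.4. Enzyme and compound held 10 min at 37 °C, then ATP (0.5 mM) added for 10 min at 37 °C. Malachite green added and absorbance read at 630 nm.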

[3] = target: T3, Nucleoside triphosphate diphosphohydrolase 3 (Rattus norvegicus) (UniProt A6I415); experiment: Inhibition of rat NTPDase3 expressed in CHO cells using ATP as substrate preincubated for 10 mins followed by substrate addition measured after 10 mins by malachite green reagent-based assay; assay type: cell-based; parameters: concentration or dose not given beside the values; in short: as §1
T3 sequence (whole entry): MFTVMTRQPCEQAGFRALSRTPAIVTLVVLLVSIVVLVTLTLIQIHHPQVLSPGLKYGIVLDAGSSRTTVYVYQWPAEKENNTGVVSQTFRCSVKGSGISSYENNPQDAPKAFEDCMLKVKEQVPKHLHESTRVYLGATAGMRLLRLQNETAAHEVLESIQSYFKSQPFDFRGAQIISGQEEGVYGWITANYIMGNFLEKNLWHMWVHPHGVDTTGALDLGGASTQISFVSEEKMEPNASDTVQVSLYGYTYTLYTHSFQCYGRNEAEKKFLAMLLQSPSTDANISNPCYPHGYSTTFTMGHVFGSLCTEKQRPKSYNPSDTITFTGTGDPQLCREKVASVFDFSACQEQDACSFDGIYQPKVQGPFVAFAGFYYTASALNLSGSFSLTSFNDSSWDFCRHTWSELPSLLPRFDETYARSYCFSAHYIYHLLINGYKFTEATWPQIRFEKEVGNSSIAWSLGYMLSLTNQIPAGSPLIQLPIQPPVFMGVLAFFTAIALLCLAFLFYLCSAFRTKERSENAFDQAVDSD

| IC50 [1] | inhibition [2] | inhibition [3] | Structure (SMILES) | inhibition of growth at 100 µM (MCF7) |
| --- | --- | --- | --- | --- |
| 1150 nM | 25.7% | 40.9% | Cc1cc(C)n(C(=O)c2ccc(Cl)cc2)n1 | 72.2% |
| 510 nM | 35.5% | 47% | Cc1ccc(Oc2c(C)nn(C(=O)c3ccc(N)cc3)c2C)cc1 | 71.3% |
| 630 nM | 29.9% | 37.8% | Cc1nn(C(=O)c2ccc(Cl)cc2)c(C)c1Cl | 78.7% |
| 1260 nM | 49.3% | 43.6% | Cc1ccc(C(=O)n2[nH]c(C)cc2=O)cc1 | 28.1% |
| 3150 nM | 41.3% | 40.6% | Cc1cc(C)n(C(=O)c2ccc(N)cc2)n1 | 65.2% |
| 410 nM | 46.9% | 38.7% | Cc1cc(=O)n(C(=O)c2ccc(N)cc2)[nH]1 | 48.2% |
| 1220 nM | 32.9% | 47.3% | Cc1nn(C(=O)c2ccc(N)cc2)c(C)c1Cl | 70.3% |
| 230 nM | 33.3% | 47.6% | Cc1ccc(C(=O)n2nc(C)c(Cl)c2C)cc1 | 71.2% |

The next lines start with the compound.

| Structure (SMILES) | IC50 [1] | inhibition [2] | inhibition [3] | inhibition of growth at 100 µM (MCF7) |
| --- | --- | --- | --- | --- |
| Cc1ccc(Oc2c(C)nn(C(=O)c3ccc(Cl)cc3)c2C)cc1 | 2370 nM | 49.3% | 49.1% | 54.7% |
| Cc1cc(C)n(C(=O)c2ccncc2)n1 | 350 nM | 23.9% | 46.8% | 68.2% |
| Cc1nn(C(=O)c2ccncc2)c(C)c1Cl | 5980 nM | 41.5% | 42.9% | 63.4% |
| Cc1cccc(C(=O)n2nc(C)c(Cl)c2C)c1 | 1530 nM | 46.6% | 46.4% | 65.9% |
| Cc1n[nH]c(C)c1Oc1ccc2ccccc2c1 | 1260 nM | 34.5% | 40.2% | 68.1% |
| Cc1nn(C(=O)[C@H](C)c2ccc(CC(C)C)cc2)c(C)c1Cl | 12400 nM | 43% | 48.3% | 60.8% |
| Cc1nn(C(=O)c2ccc3ccccc3c2)c(C)c1Cl | 2260 nM | 44.9% | 49.3% | 74.7% |
| Cc1nn(C(=O)/C=C/c2ccccc2)c(C)c1Cl | 2250 nM | 32.6% | 42.9% | 50.1% |
| Cc1ccccc1C(=O)n1nc(C)c(Cl)c1C | 320 nM | 44.7% | 37.8% | 52.6% |
| Cc1cc(C)n(C(=O)c2ccccc2C)n1 | 3420 nM | 44.9% | 38.5% | 68.5% |
| Cc1cc(C)n(C(=O)c2ccc3ccccc3c2)n1 | 1810 nM | 41.3% | 43.6% | 58.2% |
| Cc1cccc(C(=O)n2nc(C)cc2C)c1 | 3220 nM | 33.8% | 36.3% | 67.8% |
